Experimental data from different studies.
BRAF V600E: Serine/threonine-protein kinase B-raf (BRAF, Homo sapiens, UniProt P15056, V600E)
DRD2: D(2) dopamine receptor (DRD2, Homo sapiens, UniProt P14416)
PARP16: Protein mono-ADP-ribosyltransferase PARP16 (PARP16, Homo sapiens, UniProt Q8N5Y8)
ADORA3: Adenosine receptor A3 (ADORA3, Homo sapiens, UniProt P0DMS8)
Blk: Tyrosine-protein kinase Blk (Blk, Mus musculus, UniProt P16277)
NPY1R: Neuropeptide Y receptor type 1 (NPY1R, Homo sapiens, UniProt P25929)

With `Cc1ccc(N=Nc2sc(NN=C(CS(=O)(=O)c3ccccc3)c3ccc(C)cc3)nc2C)cc1` the inhibition was 48% (BRAF V600E; enzyme activity, inhibitor, ATP luminescence; 0.1 µM).
`CC(O)c1ccc(-c2ccc(CNCCc3c[nH]c4ccccc34)o2)cc1` (stereo not shown) has an inhibition of 36.8% (DRD2; enzyme activity, inhibitor; 10 µM).
For `Cn1cnc(Br)c1C1=CN(c2ncnc3[nH]cnc23)CCS1`, the inhibition was 18.7% (Serine/threonine-protein kinase Nek5 (NEK5, Homo sapiens, UniProt Q6P3R8); enzyme activity, inhibitor, radiometric; 50 nM).
`NS(=O)(=O)c1ccc(CCNCc2cccc3ccccc23)cc1` gave an inhibition of 42.2% (DRD2; enzyme activity, inhibitor; 10 µM).
With `Nc1ccc2c(c1)CCCn1nnnc1-2` the inhibition was 53% (PARP16; enzyme activity, inhibitor; 10 µM).
The inhibition of `Nc1ncnc2[nH]cnc12` is reported as 13% (ADORA3; ligand displacement, radioligand; 30 µM, cell membranes).
`COc1ccc(-c2csc(NN=C(CS(=O)(=O)c3ccccc3)c3ccc(F)cc3)n2)cc1` gave an inhibition of 51% (BRAF V600E; enzyme activity, inhibitor, ATP luminescence; 0.1 µM).
With `CN(C)C1CCN(CC#Cc2nn(C3CCCC3)c3nc(NCc4ccccc4)ncc23)C1` (stereo not shown) the inhibition was 8% (Mitogen-activated protein kinase 8 (MAPK8, Homo sapiens, UniProt P45983); enzyme activity, inhibitor, FRET; 10 µM).
For `O=C(c1ccc(F)cc1)N(Cc1ccccc1)C1CCCCC1`, the inhibition was 4% (ADORA3; cell-free assay; 10 µM).
`CCN(CC)c1ccc(C2Nc3ccc(C(=O)c4ccccc4)cc3NC3=C2C(=O)CC(C)(C)C3)cc1` (stereo not shown) has an inhibition of 5% (5-hydroxytryptamine receptor 1E (HTR1E, Homo sapiens, UniProt P28566); ligand displacement, radioligand; 10 µM).
`CCN(CC)CCNC(=O)c1c(C)[nH]c(/C=C2\C(=O)Nc3ccc(F)cc32)c1C` has an inhibition of 83% (Blk; enzyme activity, inhibitor; 10 µM).
`CCCCCCN1CCCn2c1nc1c2c(=O)n(C)c(=O)n1C` has an inhibition of 39% (ADORA3; ligand displacement, radioligand; 10 µM, cell membranes).
For `COc1ccccc1N1CCN(CC(O)Cn2cnc3c2c(=O)n(C)c(=O)n3C)CC1` (stereo not shown), the inhibition was 2.6% (DRD2; enzyme activity, inhibitor; 10 µM).
With `CNCc1ccc(-c2cc(-c3nc(-c4ccc(S(=O)(=O)C(C)C)cc4)cnc3N)on2)cc1` the inhibition was 2% (Blk; enzyme activity, inhibitor; 0.4 µM).
With `CC(C)(C)c1nc(-c2cccc(NS(=O)(=O)c3c(F)cccc3F)c2F)c(-c2ccnc(N)n2)s1` the inhibition was 95% (BRAF V600E; enzyme activity, inhibitor, ATP luminescence; 10 µM).
For `CS(=O)(=O)Nc1cccc(-c2csc(NC(=O)CSc3nc4nccnc4c(=O)n3CCc3ccccc3)n2)c1`, the inhibition was 0% (Phosphatidylinositol 4-kinase type 2-alpha (PI4K2A, Homo sapiens, UniProt Q9BTU6); enzyme activity, inhibitor; 10 µM).
With `CCCC(C)N1CCCn2c1nc1c2c(=O)n(C)c(=O)n1C` (stereo not shown) the inhibition was 17% (ADORA3; ligand displacement, radioligand; 10 µM, cell membranes).
For `CCOc1ccc(N2C(=O)CC(NCCc3ccccc3Cl)C2=O)cc1` (stereo not shown), the inhibition was 42.5% (DRD2; enzyme activity, inhibitor; 10 µM).
For `Oc1cccc(Nc2nc(-c3ccc(F)cc3F)cs2)c1`, the inhibition was -16.2% (NPY1R; cell-free assay; 10 µM).
`C=CCn1c(SCC(=O)NC2=NN(c3ccccc3)C(=O)C2)nnc1-c1cccs1` gave an inhibition of -12.8% (DRD2; enzyme activity, inhibitor; 10 µM).
The inhibition of `O=C(c1ccc(Cl)cc1)N(Cc1ccccc1)C1CCCCC1` is reported as -13.6% (NPY1R; cell-free assay; 10 µM).
`CCN(Cc1ccccc1C(F)(F)F)C(=O)C1CCN(S(=O)(=O)c2ccc3[nH]ncc3c2)CC1` gave an inhibition of 14% (ADORA3; ligand displacement, radioligand; 10 µM).
`O=C(Nc1ccc(S(=O)(=O)N2CCC(Cl)CC2)cc1)c1ccc([N+](=O)[O-])o1` gave an inhibition of 7% (NPY1R; ligand displacement, radioligand; 10 µM).
With `CC(C)CC(C)N1CCCn2c1nc1c2c(=O)n(C)c(=O)n1C` (stereo not shown) the inhibition was 22% (ADORA3; ligand displacement, radioligand; 10 µM, cell membranes).
`COc1ccc2c(c1)C(=O)N(CCCN1CCN(c3ccccc3OC)CC1)C2` gave an inhibition of 85% (DRD2; ligand displacement, radioligand; 10 µM).
With `O=C1CC(N2CCN(Cc3ccccc3)CC2)C(=O)N1c1ccc2c(c1)OCCO2` (stereo not shown) the inhibition was 34.1% (DRD2; enzyme activity, inhibitor; 10 µM).
With `Cc1ccc(Nc2nccc(N(C)c3ccc4c(C)n(C)nc4c3)n2)cc1S(N)(=O)=O` the inhibition was 63% (Dual specificity mitogen-activated protein kinase kinase 4 (Map2k4, Mus musculus, UniProt P47809); enzyme activity, inhibitor; 10 µM).
The inhibition of `O=C1NCCCc2ccc(F)cc21` is reported as 74% (PARP16; enzyme activity, inhibitor; 10 µM).
`CC(O)c1ccc(-c2ccc(CNCCc3ccc(S(N)(=O)=O)cc3)o2)cc1` (stereo not shown) gave an inhibition of 22.1% (DRD2; enzyme activity, inhibitor; 10 µM).
With `CCCCCN1CCCn2c1nc1c2c(=O)n(C)c(=O)n1C` the inhibition was 21% (ADORA3; ligand displacement, radioligand; 10 µM, cell membranes).
`[N-]=[N+]=N[C@@H](CC(=O)NO)Cc1ccc2ccccc2c1` has an inhibition of 24% (Endoplasmic reticulum aminopeptidase 2 (ERAP2, Homo sapiens, UniProt Q6P179); enzyme activity, inhibitor, fluorescence; 300 µM).
The inhibition of `COc1cc(NC(C)=O)c(Cl)cc1C(=O)Nc1nccs1` is reported as 6% (NPY1R; cell-free assay; 10 µM).
The inhibition of `CCCN1CCCn2c1nc1c2c(=O)n(C)c(=O)n1C` is reported as 10% (ADORA3; ligand displacement, radioligand; 10 µM, cell membranes).
For `Cc1ccc(C(CS(=O)(=O)c2ccccc2)=NNc2nc(C)c(N=Nc3cccc(C)c3)s2)cc1`, the inhibition was 63% (BRAF V600E; enzyme activity, inhibitor, ATP luminescence; 0.1 µM).
`CCOCCNC(=O)NC12CC3CC(CC(C3)C1)C2` gave an inhibition of 8.7% (ephB (Mycobacterium tuberculosis, UniProt I6YC03); enzyme activity, inhibitor; 10 nM).
`CCCCCC(C)N1CCCn2c1nc1c2c(=O)n(C)c(=O)n1C` (stereo not shown) gave an inhibition of 32% (ADORA3; ligand displacement, radioligand; 10 µM, cell membranes).
The inhibition of `Cc1ccc(C(CS(=O)(=O)c2ccccc2)=NN=C2N=C(c3ccc(Br)cc3)CS2)cc1` is reported as 43% (BRAF V600E; enzyme activity, inhibitor, ATP luminescence; 10 nM).
With `CC(C)CN1CCCn2c1nc1c2c(=O)n(C)c(=O)n1C` the inhibition was 18% (ADORA3; ligand displacement, radioligand; 10 µM, cell membranes).
For `O=C1N=C(N2CCCCN2)S/C1=C\c1ccc(F)cc1O`, the inhibition was 27% (ADORA3; ligand displacement, radioligand; 10 µM).
`Cc1ccc(C(CS(=O)(=O)c2ccccc2)=NNC2=NC(=O)C(=NNc3ccccc3)S2)cc1` gave an inhibition of 89% (BRAF V600E; enzyme activity, inhibitor, ATP luminescence; 10 µM).
`CNC(=O)c1cc(Oc2ccc(NC(=O)Nc3ccc(Cl)c(C(F)(F)F)c3)cc2)ccn1` gave an inhibition of 51% (Blk; enzyme activity, inhibitor; 10 µM).
`NC(=S)NN=C(CS(=O)(=O)c1ccccc1)c1ccc(F)cc1` has an inhibition of 92% (BRAF V600E; enzyme activity, inhibitor, ATP luminescence; 10 µM).
For `CN(C)C(=O)N[C@H]1CC[C@H](CCN2CCN(c3cccc(Cl)c3Cl)CC2)CC1`, the inhibition was 101% (DRD2; cell-free assay; 10 µM).
`Cc1ccc(C(CS(=O)(=O)c2ccccc2)=NNC2=NC(=O)C(=NNc3ccc([N+](=O)[O-])cc3)S2)cc1` has an inhibition of 49% (BRAF V600E; enzyme activity, inhibitor, ATP luminescence; 0.1 µM).
`C=CN1CCCn2c1nc1c2c(=O)n(C)c(=O)n1C` gave an inhibition of 11% (ADORA3; ligand displacement, radioligand; 10 µM, cell membranes).
The inhibition of `CC(=O)N[C@H]1CSSC[C@@H](C(=O)N[C@H](Cc2c[nH]c3ccccc23)C(N)=O)NC(=O)[C@@H](Cc2ccccc2)NC(=O)[C@H](CCCNC(=N)N)NC1=O` is reported as 35% (Melanocortin receptor 3 (MC3R, Homo sapiens, UniProt P41968); ligand displacement, radioligand; 10 µM, 40 min).
